According to ChEMBL document CHEMBL5335782, “Discovery of new imidazotetrazinones with potential to overcome tumor resistance” (Eur J Med Chem, 2023):
Each block holds one compound with its values, some of them ahead of it. Active and inactive are the calls of the source. The rule behind the calls is not given here.

How the values were obtained:
[1] = Antiproliferative activity against MGMT-expressing human U373M cells assessed as inhibition of cell growth measured after […] by MTT assay; assay type: functional
In short: (§1)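 Cells seeded at 6.5×10^2/well, left overnight, then exposed to vehicle or agent (n = 4-8; final 0.5–1000 μM; DMSO stocks of 50 or 10 mM diluted in medium). MTT read at time of addition and after 6 days at 37 °C, 5% CO₂. MTT 0.4 mg/mL for 4 h, formazan taken up in DMSO, A550. GI50 from non-linear regression; mean ± SD of >3 experiments.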

[2] = test system: HCT-116; assay: Antiproliferative activity against MMR-deficient human HCT-116 cells assessed as inhibition of cell growth measured after […] by MTT assay; assay type: functional; in short: as §1
[3] = Antiproliferative activity against human U373V cells assessed as inhibition of cell growth measured […] by MTT assay; assay type: functional; in short: as §1
[4] = Permeability of the compound assessed as drug recovery measured after 6 hrs by PAMPA assay; assay type: ADME; details: read-out: Drug recovery
In short: (§2)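 PAMPA passive-diffusion assay run as contract research under the provider's protocols, with control compounds. After 6 h incubation, permeability (Pe) and percentage recovery determined.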

[5] = Half life in human liver microsomes in presence of NADPH; assay type: ADME, Microsome
[6] = Half life of the compound in phosphate buffered saline at pH 7.4 by 1H NMR spectroscopic analysis; assay type: physicochemical
In short: (§3)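 Half-life followed by ¹H NMR spectroscopy in phosphate buffers at pH 7.4 or 5.5.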

[7] = Permeability of the compound measured after 6 hrs by PAMPA assay; assay type: ADME; details: read-out: permeability; in short: as §2
[8] = Apparent elimination half life in human plasma
[9] = Half life in rat liver microsomes in presence of NADPH; assay type: ADME, Microsome
[10] = Intrinsic clearance in rat liver microsomes in absence of NADPH; assay type: ADME, Microsome; details: read-out: CLH
[11] = Induction of cell cycle arrest in human U373V cells assessed as accumulation of cells at pre-G1 phase at 100 uM measured after 120 hrs by propidium iodide staining based flow cytometry (reference value: 1%); assay type: functional
[12] = Half life in human plasma; assay type: ADME, cell-free
[13] = Half life in rat plasma; assay type: ADME, cell-free
[14] = Apparent elimination half life in human
[15] = Half life in human liver microsomes in absence of NADPH; assay type: ADME, Microsome
[16] = Half life of the compound in phosphate buffered saline at pH 5 by LC-MS analysis; assay type: physicochemical
In short: (§4)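 Half-life in phosphate buffers at pH 5, 6.8 or 7.4 followed by LC-MS; mean of two independent experiments.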

[17] = Half life in rat liver microsomes in absence of NADPH; assay type: ADME, Microsome
[18] = Half life of the compound in phosphate buffered saline at pH 6.8 by LC-MS analysis; assay type: physicochemical; in short: as §4
[19] = Half life of the compound in phosphate buffered saline at pH 5.5 by 1H NMR spectroscopic analysis; assay type: physicochemical; in short: as §3
[20] = Ratio of permeability across dog MDCK cells transfected with MDR1 to permeability across wild type dog MDCK cells; assay type: ADME, cell-based, Canis lupus familiaris
[21] = test system: U373V; assay: Inhibition of cell colony formation in human U373V cells at 20 to 50 uM incubated for 24 hrs followed by drug removal and incubation in medium for 14 days; assay type: functional, cell-based; details: dose 20-50 µM
In short: (§5)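 Clonogenic survival: exponentially growing cells seeded in triplicate at 400 cells/well, attached overnight, then exposed for 24 h to 0, 2, 20 or 50 μM agent. Medium then replaced with drug-free medium for 14 days, or until control colonies held ≥50 cells. Colonies fixed in cold methanol, stained with 0.5% methylene blue, counted, and expressed relative to control. 2–3 experiments.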

[22] = test system: U373M; assay: Induction of cell cycle arrest in MGMT-expressing human U373M cells at 100 uM measured after 120 hrs by propidium iodide staining based flow cytometry; assay type: functional
[23] = test system: HCT-116; assay: Induction of cell cycle arrest in MMR-deficient human HCT-116 cells at 100 uM measured after 120 hrs by propidium iodide staining based flow cytometry; assay type: functional
[24] = Intrinsic clearance in human liver microsomes in presence of NADPH; assay type: ADME, Microsome; details: read-out: CLH
[25] = Intrinsic clearance in rat liver microsomes in presence of NADPH; assay type: ADME, Microsome; details: read-out: CLH
[26] = test system: U373V; assay: Induction of cell cycle arrest in human U373V cells assessed as accumulation of cells at G2/M phase at 100 uM measured after 120 hrs by propidium iodide staining based flow cytometry; assay type: functional
[27] = Half life of the compound in phosphate buffered saline at pH 7.4 by LC-MS analysis; assay type: physicochemical; in short: as §4
[28] = Selectivity ratio of GI50 for cytotoxicity against human MRC5 cells to GI50 for antiproliferative activity against MMR-deficient human HCT-116 cells; assay type: toxicity, cell-based; details: MRC5 cells versus MMR-deficient HCT-116 cells, read-out: RatioGI50
[29] = Intrinsic clearance in human liver microsomes in absence of NADPH; assay type: ADME, Microsome; details: read-out: CLH
[30] = test system: U373M; assay: Inhibition of cell colony formation in MGMT-expressing human U373M cells assessed as reduction in clonogenic survival at >=10 uM incubated for 24 hrs followed by drug removal and incubation in medium for 14 days; assay type: functional, cell-based; in short: as §5
[31] = Induction of cell cycle arrest in MGMT-expressing human U373M cells assessed as accumulation of cells at G1 phase at 20 uM measured after 120 hrs by propidium iodide staining based flow cytometry (reference value: 66%); assay type: functional
[32] = Stability of the compound in phosphate buffered saline at pH 5.5 by 1H NMR spectroscopy; assay type: physicochemical; details: buffer; in short: as §3
[33] = test system: HCT-116; assay: Inhibition of cell colony formation in MMR-deficient human HCT-116 cells assessed as reduction in clonogenic survival at >=10 uM incubated for 24 hrs followed by drug removal and incubation in medium for 14 days; assay type: functional, cell-based; in short: as §5
[34] = test system: U373V; assay: Inhibition of cell colony formation in human U373V cells assessed as reduction in clonogenic survival at >=10 uM incubated for 24 hrs followed by drug removal and incubation in medium for 14 days; assay type: functional, cell-based; in short: as §5
[35] = Cytotoxicity against human MRC5 cells assessed as inhibition of cell growth measured after 7 days by MTT assay; assay type: toxicity, cell-based; details: time 7 day; in short: as §1
[36] = Stability of the compound in phosphate buffered saline at pH 7.4 by 1H NMR spectroscopy; assay type: physicochemical; details: buffer; in short: as §3
[37] = Induction of cell cycle arrest in MGMT-expressing human U373M cells assessed as accumulation of cells at G2/M phase at 20 uM measured after 120 hrs by propidium iodide staining based flow cytometry; assay type: functional
[38] = test system: HCT-116; assay: Induction of cell cycle arrest in MMR-deficient human HCT-116 cells assessed as accumulation of cells at pre-G1 phase at 20 uM measured after 120 hrs by propidium iodide staining based flow cytometry (Rvb ~5%); assay type: functional

GI50 [2]: 25.1 µM
Structure (SMILES): C#CCn1nnc2c(-c3nc(C(C)(C)C)cs3)ncn2c1=O
GI50 [1]: 19.2 µM
GI50 [3]: 27.3 µM

recovery at 6 h [4]: 65.3%
half-life [5]: 0.848 h
half-life [6]: 1.53 h
Papp at 6 h [7]: 0.63 ×10⁻⁶ cm/s
t1/2 [8]: 0.25 h
half-life [9]: > 8 h
microsomal CLint [10]: < 1 µL/min/mg
half-life [12]: 0.33 h
half-life [13]: 0.298 h
half-life [14]: 1.8 h
half-life [15]: 1 h
half-life [16]: > 8 h
half-life [17]: > 8 h
half-life [18]: 4.02 h
half-life [19]: > 100 h
Ratio [20]: 3.21
microsomal CLint [24]: 27.3 µL/min/mg
microsomal CLint [25]: < 1 µL/min/mg
half-life [27]: 2.47 h
GI50 [2]: 291 µM
microsomal CLint [29]: 23 µL/min/mg
Structure (SMILES): Cn1nnc2c(C(N)=O)ncn2c1=O [TEMOZOLOMIDE]
GI50 [1]: 302 µM
Activity [11]: 9%
inhibition [21]: Active
Activity [22]: inactive
Activity [23]: inactive
Activity [26]: Active
GI50 [3]: 51.9 µM
selectivity ratio [28]: 1.4

GI50 [2]: 27.6 µM
Structure (SMILES): C#CCn1nnc2c(-c3nc(-c4ccc(F)cc4)cs3)ncn2c1=O
GI50 [1]: 19.7 µM
GI50 [3]: 27.9 µM

GI50 [2]: 4.6 µM
Structure (SMILES): C#CCn1nnc2c(-c3ncc(C)s3)ncn2c1=O
GI50 [1]: 3.99 µM
GI50 [3]: 6.84 µM

GI50 [2]: 29 µM
Structure (SMILES): C#CCn1nnc2c(-c3nc(-c4ccncc4)cs3)ncn2c1=O
GI50 [1]: 25.1 µM
GI50 [3]: 23.5 µM

GI50 [2]: 27.7 µM
Structure (SMILES): C#CCn1nnc2c(-c3nc(C(F)(F)C(F)(F)F)cs3)ncn2c1=O
GI50 [1]: 25.8 µM
GI50 [3]: 27.1 µM

GI50 [2]: 27.7 µM
Structure (SMILES): C#CCn1nnc2c(-c3nc(C4CC4)cs3)ncn2c1=O
GI50 [1]: 25.8 µM
GI50 [3]: 27.1 µM

GI50 [2]: 97 µM
Structure (SMILES): Nc1nc[nH]c1-c1nccs1
GI50 [1]: 89.3 µM
GI50 [3]: > 100 µM

GI50 [2]: 19.2 µM
Structure (SMILES): C#CCn1nnc2c(-c3nc(C4CCCC4)cs3)ncn2c1=O
GI50 [1]: 11.8 µM
GI50 [3]: 23.7 µM

recovery at 6 h [4]: 17.5%
Stability [32]: Stable
half-life [5]: 0.527 h
half-life [6]: 3 h
Papp at 6 h [7]: 3.18 ×10⁻⁶ cm/s
half-life [9]: 0.63 h
microsomal CLint [10]: 17.5 µL/min/mg
half-life [12]: 0.0557 h
half-life [13]: 0.0443 h
half-life [15]: 1.53 h
half-life [16]: > 8 h
Stability [36]: Stable
half-life [17]: 1.32 h
half-life [18]: 5.46 h
half-life [19]: 1.07 h
Ratio [20]: 1.11
microsomal CLint [24]: 44 µL/min/mg
microsomal CLint [25]: 37.2 µL/min/mg
half-life [27]: 3.29 h
GI50 [2]: 5.35 µM
microsomal CLint [29]: 16.4 µL/min/mg
Structure (SMILES): C#CCn1nnc2c(-c3nccs3)ncn2c1=O
inhibition [30]: Active
Activity [31]: 43%
GI50 [1]: 4.09 µM
inhibition [33]: Active
inhibition [34]: Active
GI50 at 168 h [35]: 25 µM
Activity [37]: 21%
Activity [38]: >60%
GI50 [3]: 3.59 µM
selectivity ratio [28]: > 5

GI50 [2]: 5.97 µM
Structure (SMILES): C#CCN/N=N/c1[nH]cnc1-c1nccs1
GI50 [1]: 5.81 µM
GI50 [3]: 7.51 µM
